The record followed here is ChEMBL document CHEMBL1158375, “Design and synthesis of new N-(fluorenyl-9-methoxycarbonyl) (Fmoc)-dipeptides as anti-inflammatory agents” (Eur J Med Chem, 2009).

What all share (settings): Neutrophil
Test [1] can be described thus: Antiinflammatory activity in fMLP/cytochalasin B-stimulated human neutrophils assessed as inhibition of superoxide anion generation after 5 mins. It counts as functional, cell-based. The procedure, abridged: (§1)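 Donor neutrophils isolated by dextran sedimentation, Ficoll Hypaque and hypotonic lysis, kept in Ca2+-free HBSS pH 7.4 at 4 °C. Cells given 0.5 mg/mL ferricytochrome c and 1 mM Ca2+, 2 min at 37 °C, drug 5 min, CB 1 μg/mL 3 min, then 100 nM fMLP for 10 min. SOD-inhibitable cytochrome c reduction. IC50 or % inhibition at 10 μg/mL; mean ± S.E.M., n = 3-4.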

Test [2] in a line: Antiinflammatory activity in fMLP/cytochalasin B-stimulated human neutrophils assessed as inhibition of superoxide anion generation at 10 ug/ml after 5 mins. The test is classed as functional. In outline:
as §1

A short description of test [3]: Antiinflammatory activity in fMLP/cytochalasin B-stimulated human neutrophils assessed as inhibition of elastase release after 5 mins. It counts as functional, cell-based. In outline:
(§2)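 Neutrophils from healthy donor blood (dextran sedimentation, Ficoll Hypaque, hypotonic erythrocyte lysis; >98% viable), held in Ca2+-free HBSS pH 7.4 at 4 °C. 5 × 10⁵ cells/mL with 100 μM MeO-Suc-Ala-Ala-Pro-Val-p-nitroanilide, 2 min at 37 °C, drug 5 min, then 100 nM fMLP + 0.5 μg/mL CB. A405 followed continuously; percent of initial rate versus drug-free control. IC50 or % inhibition at 10 μg/mL; mean ± S.E.M., n = 3-4.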

A short description of test [4]: Antiinflammatory activity in fMLP/cytochalasin B-stimulated human neutrophils assessed as inhibition of elastase release at 10 ug/ml after 5 mins. It counts as functional. The procedure, abridged: as §2

In general, IC50 refers to the concentration that gives 50% inhibition. Consider `c1ccc2c(c1)[I+]c1ccccc1-2` [DIPHENYLENEIODONIUM], for which the IC50 in test [1] came to 0.7 µM.

The term inhibition denotes the relative decrease from the control value, in per cent. As to `CC(=O)OC[C@@H](Cc1ccccc1)NC(=O)[C@H](Cc1ccc(O)cc1)NC(=O)OCC1c2ccccc2-c2ccccc21`, the inhibition at 10 µg/mL in test [2] came to 8%. Also, the IC50 in test [3] is 6.5 µM.

Regarding `CC(=O)OC[C@@H](Cc1ccccc1)NC(=O)[C@H](Cc1cn(C(c2ccccc2)(c2ccccc2)c2ccccc2)cn1)NC(=O)OCC1c2ccccc2-c2ccccc21`, the inhibition at 10 µg/mL in test [2] is 6.6%; in test [4], -2.9%.

On to `CC(=O)OC[C@@H](Cc1ccccc1)NC(=O)[C@H](Cc1ccccc1)NC(=O)OCc1ccccc1`, for which the figures for the inhibition at 10 µg/mL in test [2] and in test [4] were 40.9% and 35.4%, respectively.

`CC(=O)OC[C@H](Cc1ccccc1)NC(=O)[C@@H](NC(=O)OCC1c2ccccc2-c2ccccc21)C(C)C`: the inhibition at 10 µg/mL is -6.3% in test [2] and 27.7% in test [4].

For `CC(=O)OC[C@@H](Cc1ccccc1)NC(=O)[C@H](Cc1ccccc1)NC(=O)OCC1c2ccccc2-c2ccccc21`, the inhibition at 10 µg/mL in test [2] was 31.3%. Further, the IC50 in test [3] stood at 12.9 µM.

For `CC(=O)OC[C@@H](Cc1ccccc1)NC(=O)[C@H](Cc1c[nH]c2ccccc12)NC(=O)OCC1c2ccccc2-c2ccccc21`, the inhibition at 10 µg/mL in test [2] is 18.6%. In test [3], the IC50 turned out to be 1.7 µM.

As to `CC(=O)OC[C@@H](Cc1ccccc1)NC(=O)[C@H](Cc1ccccc1)NC(=O)OC(C)(C)C`, the inhibition at 10 µg/mL is 4.7% in test [2] and 11% in test [4].

Turning to `CC[C@H](C)[C@H](NC(=O)OCC1c2ccccc2-c2ccccc21)C(=O)N[C@H](COC(C)=O)Cc1ccccc1`, the inhibition at 10 µg/mL in test [2] stood at 2.2%; in test [4], 25.8%.

`CC(C)(C)Oc1ccc(C[C@H](NC(=O)OCC2c3ccccc3-c3ccccc32)C(=O)O)cc1`: the IC50 in test [1] came to 5.5 µM; in test [3], 5.6 µM.

Take `CC(=O)OC[C@@H](Cc1ccccc1)NC(=O)[C@H](Cc1ccc2ccccc2c1)NC(=O)OCC1c2ccccc2-c2ccccc21`: in test [2], the inhibition at 10 µg/mL was 2.1%. Moreover, in test [3], the half-inhibitory concentration (IC50) is 14.5 µM.

In the case of `CC(=O)OC[C@@H](Cc1ccccc1)NC(=O)[C@H](Cc1ccc(OC(C)(C)C)cc1)NC(=O)OCC1c2ccccc2-c2ccccc21`, the values for the inhibition at 10 µg/mL in test [2] and in test [4] were 22.3% and 31.9%, respectively.

For `CC[C@H](C)[C@H](NC(=O)OCC1c2ccccc2-c2ccccc21)C(=O)O`, the IC50 in test [1] was 12.8 µM. Further, the inhibition at 10 µg/mL in test [4] came out at 39.8%.

Consider `CC(=O)OC[C@H](Cc1ccccc1)NC(=O)[C@H](Cc1ccccc1)NC(=O)OC(C)(C)C`, for which the inhibition at 10 µg/mL in test [2] turned out to be 42.1%; in test [4], 18.9%.

In the case of `CC[C@H](C)[C@H](NC(=O)OCC1c2ccccc2-c2ccccc21)C(=O)N[C@@H](COC(C)=O)Cc1ccccc1`, the inhibition at 10 µg/mL in test [2] worked out at 6%; in test [4] it was 22.5%.

Regarding `CC(=O)OC[C@@H](Cc1ccccc1)NC(=O)[C@@H](N)Cc1ccc(O)cc1`, the inhibition at 10 µg/mL in test [2] is 8%. In addition, in test [3], the half-inhibitory concentration (IC50) was 3.7 µM.

Turning to `CC(=O)OC[C@H](Cc1ccccc1)NC(=O)[C@@H](N)Cc1ccccc1`, the IC50 in test [1] and in test [3] was greater than 20 µM throughout.

Consider `CC(=O)OC[C@H](Cc1ccccc1)NC(=O)[C@H](Cc1ccc(OC(C)(C)C)cc1)NC(=O)OCC1c2ccccc2-c2ccccc21`, for which the inhibition at 10 µg/mL in test [2] is 25.9%. Besides, in test [3], the IC50 turned out to be 0.8 µM.

`O=C(N[C@@H](Cc1ccc(O)cc1)C(=O)O)OCC1c2ccccc2-c2ccccc21`: the IC50 in test [1] is 2.4 µM; in test [3], 2.9 µM.

With `O=C(N[C@@H](Cc1ccccc1)C(=O)O)OCC1c2ccccc2-c2ccccc21`, the IC50 in test [1] amounted to 14.1 µM; in test [3] it was 14.2 µM.

Take `CC(=O)OC[C@H](Cc1ccccc1)NC(=O)[C@H](Cc1ccccc1)NC(=O)OCc1ccccc1`: the inhibition at 10 µg/mL in test [2] turned out to be 39.3%; in test [4], 27.2%.

Take `CC(=O)OC[C@@H](Cc1ccccc1)NC(=O)[C@@H](NC(=O)OCC1c2ccccc2-c2ccccc21)C(C)C`: the inhibition at 10 µg/mL was -2.3% in test [2] and 34.6% in test [4].

On to `CC(=O)OC[C@H](Cc1ccccc1)NC(=O)[C@H](Cc1cn(C(c2ccccc2)(c2ccccc2)c2ccccc2)cn1)NC(=O)OCC1c2ccccc2-c2ccccc21`, for which the values for the inhibition at 10 µg/mL in test [2] and in test [4] were 9.5% and 32%, respectively.

As for `CC(C)[C@H](NC(=O)OCC1c2ccccc2-c2ccccc21)C(=O)O`, the inhibition at 10 µg/mL is 29.4% in test [2] and 14.5% in test [4].

Take `CC(=O)OC[C@H](Cc1ccccc1)NC(=O)[C@H](Cc1ccc2ccccc2c1)NC(=O)OCC1c2ccccc2-c2ccccc21`: the inhibition at 10 µg/mL is 5% in test [2] and 37.8% in test [4].

For the molecule `CC(=O)OC[C@H](Cc1ccccc1)NC(=O)[C@@H](N)Cc1ccc(O)cc1`, the inhibition at 10 µg/mL was -0.5% in test [2] and 22.8% in test [4].

For the molecule `CC(=O)OC[C@H](Cc1ccccc1)NC(=O)[C@H](Cc1ccccc1)NC(=O)OCC1c2ccccc2-c2ccccc21`, the values for the inhibition at 10 µg/mL in test [2] and in test [4] were 2.8% and 39.5%, respectively.

For `CC(=O)OC[C@@H](Cc1ccccc1)NC(=O)[C@@H](N)Cc1ccccc1`, the IC50 in test [1] and in test [3] was greater than 20 µM each time.

As to `CC(=O)OC[C@H](Cc1ccccc1)NC(=O)[C@H](Cc1c[nH]c2ccccc12)NC(=O)OCC1c2ccccc2-c2ccccc21`, the inhibition at 10 µg/mL in test [2] is 24.5%. Also, the IC50 in test [3] came to 5.5 µM.

Turning to `O=C(N[C@@H](Cc1c[nH]c2ccccc12)C(=O)O)OCC1c2ccccc2-c2ccccc21`, the IC50 in test [1] came out at 3.3 µM. Besides, the inhibition at 10 µg/mL in test [4] turned out to be 45.4%.

In the case of `CC(=O)OC[C@H](Cc1ccccc1)NC(=O)[C@H](Cc1ccc(O)cc1)NC(=O)OCC1c2ccccc2-c2ccccc21`, the inhibition at 10 µg/mL was -0.5% in test [2] and 22.8% in test [4].
